# Laboratory results taken from PMC12044415 (RSC Advances, 2025).
# Legend:
# Assay in all cases: Cell viability assay
# Assay type in all cases: cell-based, human
# [1] = tested on: A2780 (cisplatin-sensitive ovarian cancer cells); settings: read-out: IC50 A2780; 96 h of incubation
# Outline: (§1)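 Cells cultured per supplier at 37 °C, 5% CO2, and seeded at 1.5 × 10^3 per well. Treated with six concentrations of test compound (0.001, 0.01, 0.1, 1, 10 and 100 μM final), diluted into culture medium from a 10 mM DMSO stock; cisplatin stock in water. Viability read by CellTiter-Glo after 96 h. IC50 from triplicates, error bars as standard deviations.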
# [2] = tested on: A2780cis (cisplatin-resistant ovarian cancer cells); settings: read-out: IC50 A2780cis; 96 h of incubation
# Outline: as §1
# [3] = tested on: MDA-MB-231 (triple-negative breast cancer); settings: read-out: IC50 MDA-MB-231; 96 h of incubation
# Outline: as §1
# U87 (glioblastoma) = settings: read-out: IC50 U87; 96 h of incubation
# Outline: as §1
# [4] = tested on: MRC-5 (normal lung fibroblasts); settings: read-out: IC50 MRC-5; 96 h of incubation
# Outline: as §1
compound,measurement,setting,value
C[N+]12CN3CN(C1)C[PH]([Pd]([I])([c]1ccc([N+](=O)[O-])cc1)[PH]14CN5CN(C[N+](C)(C5)C1)C4)(C3)C2.F[P-](F)(F)(F)(F)F.F[P-](F)(F)(F)(F)F [7b],IC50,[1],3.1 ± 0.3 µM
same,IC50,[2],0.18 ± 0.02 µM
same,IC50,[3],6.7 ± 0.9 µM
same,IC50,U87 (glioblastoma),90 ± 10 µM
same,IC50,[4],> 100 µM
"N.N.[Cl][Pt][Cl] [Cisplatin, cisplatin, reference compound]",IC50,[2],45 ± 5 µM
same,IC50,U87 (glioblastoma),10.4 ± 0.4 µM
same,IC50,[4],4 ± 1 µM
